Compound activity deposited in PubChem by several laboratories.
DNA FID counter-1 = fluorescent intercalator displacement, NS3 helicase counter-screen. DNA fluorescent intercalator displacement, fluorescence. inhibition, % at 7.9 µM. 0.17% of 290,000 active;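 also: 0% = vehicle and 100% = reference compound; higher means more ethidium bromide displaced from hairpin DNA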
HSF-1 act = increases HSF-1 driven luciferase reporter signal; NIH3T3-HGL HSF-1 luciferase reporter, MG132, 8 h; 100% = twice DMSO control signal; 1.7% of 300,000 active; AID 504408; activation, % at 9 µM;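 active = mean replicate activation of at least 50% with a set share of replicates each reaching 50%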;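 also: 0% = median of the neutral control wells and 100% = twice that signal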
HCV core dimer = blocks dimerization of HCV core protein; 0.33% of 300,000 active; inhibition, % at 5 µM; TR-FRET GST/Flag-core106 dimerization, 1536-well;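 active = inhibition above the mean of all tested compounds plus 3 SD, set per screening campaign, cut at about 45% in these data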
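Assay system: Tagged HCV core106 pair (GST and Flag) | Buffer or medium: KF-containing HEPES buffer, pH 7.45, DTT, CHAPS, BSA | Also added: Eu donor and XL665 acceptor anti-tag antibodies | Dosing: One concentration, 5 µM, in 0.5% DMSO | Timing: 4 h at 22.5 °C | Technique: TR-FRET 671 and 617 nm emission | Repeats: Singlicate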
HCV NS3 hel inh = blocks Hepatitis C virus NS3 helicase unwinding | NS3 helicase DNA unwinding, Cy5 molecular beacon fluorescence | inhibition, % at 10.9 µM | 0.56% of 290,000 active;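 active = inhibition above the mean of all tested compounds plus 3 SD, set per campaign, cut at about 35% in these data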;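 also: 0% = DMSO wells and 100% = thioflavine S control wells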
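System: Hepatitis C virus NS3 helicase domain fragment enzyme | Reagent: Annealed dual-labelled DNA beacon duplex, ATP-started | Compound dosing: 10.9 µM single point, 0.8% DMSO | Incubation: 1 h reaction at 25 °C, ATP-initiated | Technique: Cy5 fluorescence | Evaluation: Percent inhibition from t60/t0 fluorescence ratio | Benchmarks: Low DMSO, high thioflavine S at 110 µM | Replication: Singlicate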
HSP90 inh = HSP90 refolding inhibition in rabbit reticulocyte lysate | luciferase refolding luminescence, 3 h | inhibition, % at 5.6 µM | 0.91% of 290,000 active | AID 1789;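 active = inhibition above the screen-wide mean plus 3 SD, computed separately per campaign, cut at about 16% in these data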;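 also: 0% = DMSO wells and 100% = 60 µM geldanamycin wells; inhibitors lower the luminescence because luciferase stays unfolded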
HSF1 inh = HSF1 inhibition | 0.77% of 300,000 active | NIH3T3-HGL HSE-luciferase, MG132-induced, luminescence 8 h; hits give low values | AID 2098 | activity change, negative = inhibition, % at 7.5 µM (by protocol);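 active = more than half of replicate wells show activity change below -50%, luminescence cut by over half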;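 also: luciferase reports HSF-1 transcriptional activity via heat shock element; 0% = median of DMSO wells and -100% = zero luminescence signal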
NS3 helicase cf = confirmation of Hepatitis C virus NS3 helicase inhibitors. shares compounds with HCV NS3 hel inh. NS3 helicase DNA unwinding, Cy5 molecular beacon fluorescence. inhibition, % at 10.9 µM. 31% of 1,600 active. AID 1943;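 active = inhibition above the mean of all tested compounds plus 3 SD, cutoff set per campaign, cut at about 36% in these data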
DNA FID counter-2 = displaces DNA intercalator in HCV helicase counter-screen | DNA fluorescent intercalator displacement, fluorescence | shares compounds with HCV NS3 hel inh | 4% of 1,600 active | inhibition, % at 7.9 µM;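 also: 0% = vehicle and 100% = reference compound; higher means more displacement of ethidium bromide from the DNA hairpin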
* = called active by the depositor; nt = no result given. A selection: hits, their analogues and other compounds. The true share with any hit is near 3.9%. Rule as the data show it, unless noted: active = inhibition above about 37%; inactive = the rest.

SMILES	DNA FID counter-1	HSF-1 act	HCV core dimer	HCV NS3 hel inh	HSP90 inh	HSF1 inh	NS3 helicase cf	DNA FID counter-2
CC1CCCCC1NC(=O)C1CCN(S(=O)(=O)c2cccc3nonc23)CC1 (stereo unspecified)	-8	-11	1	4	-1	-5	nt	nt
O=C(C1=C(O)C(=O)N(CCc2ccccc2)C1c1ccncc1)c1cc2ccccc2o1 (stereo unspecified)	-41	-14	17	39*	0	0	13	-28
COc1ccc(CNC(=O)CN(Cc2ccc(OC)cc2)C(=O)CCC(=O)Nc2nccs2)cc1	-41	13	-4	2	1	3	nt	nt
C=CCS(=O)(=O)N1CCCC(N2CCN(c3ccccc3OC)CC2)C1 (stereo unspecified)	-6	-1	6	-7	-4	-3	nt	nt
CCOc1ccc(NC(=O)Cc2c(C(=O)O)n(C)c3ccccc23)cc1	-25	11	-3	0	-2	1	nt	nt
CC(OC(=O)C1CCN(S(=O)(=O)c2ccc(F)cc2)CC1)C(=O)NC1CCCCC1C (stereo unspecified)	nt	-6	2	nt	nt	-2	nt	nt
Cc1ccccc1/C=C/c1nc2ccccc2c(=O)[nH]1	-6	33	-4	8	-1	27	nt	nt
Cc1ccc(NS(=O)(=O)c2ccc3c(c2)CCN3C(=O)CCC(=O)O)cc1Cl	-18	3	-5	48*	4	7	23	-30
O=C(O)CN1C(=O)/C(=C/c2ccc(N3CCCCC3)o2)SC1=S	-29	-3	-16	61*	8	-10	27	0
O=[N+]([O-])c1cc2c(c(CSc3nnc(Nc4ccccc4)s3)c1)OCOC2	-1	2	16	-5	-3	-4	nt	nt
Cc1cc(C)cc(NC(=O)c2sc3nc4n(c(=O)c3c2C)CCC4)c1	-29	27	9	-6	-4	16	nt	nt
Cn1c(-c2ccc3c(c2)OCO3)cc(=O)c2ccccc21	-8	-6	-3	5	3	1	nt	nt
CC(C)c1ccc(C(CC(=O)c2ccc(Cl)cc2)C(=O)O)cc1 (stereo unspecified)	-42	-3	10	37*	1	-1	68*	-19
O=C(NCC1CCCO1)c1cc2nc(-c3ccco3)cc(C(F)(F)Cl)n2n1 (stereo unspecified)	-10	-10	-15	51*	3	-1	-10	-14
O=C1c2ccccc2-c2onc3c(N4CCN(CCO)CC4)cc(N4CCN(C(=O)c5ccco5)CC4)c1c23	18	-14	-51	-17	2	9	nt	nt
Cc1ccc(NC(=O)COC(=O)C2CC3C=CC2C3)cc1S(=O)(=O)N1CCCCC1 (stereo unspecified)	-21	63*	6	62*	-2	33	-3	-20
Cc1ccc(-n2nnnc2SCc2ccc(C(=O)O)cc2)cc1C	-32	1	-8	37*	0	-4	-14	-7
O=C(O)c1cccc(N=NN2CCOCC2)c1	-1	-3	-1	-5	2	-11	nt	nt
Cc1cc(/C=C2\SC(=S)NC2=O)c(C)n1-c1ccc(O)cc1	-8	7	-10	45*	0	17	19	13
Cc1ccc(-n2c(C)cc(-c3csc(N)n3)c2C)cc1	-19	2	43	83*	5	0	8	23
O=C(CCC(=O)NCc1ccccc1)NCc1ccccc1	-14	6	-10	48*	0	-8	-11	-3
COc1cccc(C(=O)N2CCN=C2SC)c1	8	-1	-1	-3	4	-5	nt	nt
CC1=NN(C(N)=S)C(=O)C1N=Nc1c(C)n(C)n(-c2ccccc2)c1=O (stereo unspecified)	nt	-4	-9	nt	nt	-8	nt	nt
COC(=O)/C=C1\N/C(=N\c2nc(C)cc(C)n2)N(c2ccc(C)cc2)C1=O	-4	4	-6	7	3	-4	nt	nt
CCCc1c(C(=O)NNc2cc(C(F)(F)F)ccc2Cl)cnn1-c1ccccc1	-12	3	5	5	1	3	nt	nt
SMILES	DNA FID counter-1	HSF-1 act	HCV core dimer	HCV NS3 hel inh	HSP90 inh	HSF1 inh	NS3 helicase cf	DNA FID counter-2
CCOC(=O)c1sc(N2C(=O)C(O)=C(C(=O)c3ccco3)C2c2cccc([N+](=O)[O-])c2)nc1C (stereo unspecified)	4	-2	17	105*	3	0	115*	24
C#CCOc1c(Cl)cc(/C=C2/C(=O)ON=C2C)cc1OCC	-26	52*	2	57*	2	16	71*	16
COc1ccc(CCNC(=O)c2cc3c(=O)n4cccc(C)c4nc3n(Cc3ccco3)c2=N)cc1OC	-45	99*	4	38*	2	70	10	10
Cn1c(=O)[nH]c(=O)c2c1nc(NCc1ccco1)n2Cc1ccccc1Cl	-2	5	-3	-11	1	7	nt	nt
O=C(N/N=C/c1cccs1)C(=O)Nc1cccc(Cl)c1	-4	-6	-2	9	0	12	nt	nt
Nc1ccc(C(=O)OCc2csc(-c3ccccc3)n2)cc1[N+](=O)[O-]	2	6	1	-4	3	9	nt	nt
Fc1cccc(Nc2c3c(nc4ccccc24)CCC3)c1	-1	11	-4	0	2	-10	nt	nt
CCOC(=O)C1(Cc2cccc(Cl)c2)CCCN(C(=O)c2ccoc2C)C1 (stereo unspecified)	-45	28	nt	44*	4	7	-7	-53
Cc1ccc(NC(=O)c2cc3ccccc3o2)cc1S(=O)(=O)N(C)C	-2	nt	nt	-1	-4	nt	nt	nt
COc1ccc(Sc2ccc(/C=C3\C(=O)NN(c4ccccc4)C3=O)o2)cc1	-14	20	24	47*	3	18	60*	17
Cc1cc(C)c2nc(NC(=O)c3ccc([N+](=O)[O-])o3)sc2c1	1	-15	-2	-5	0	8	nt	nt
CC(=C\c1ccccc1)/C=C1/SC(=S)N(CCC(=O)O)C1=O	-9	18	4	51*	5	0	65*	-9
CC1(C)Cc2ccccc2-c2nnc(-c3ccccn3)n21	-3	1	-1	-3	0	0	nt	nt
O=C(O)CCCNc1cc(N2CCN(C(=O)c3ccco3)CC2)c2noc3c2c1C(=O)c1ccccc1-3	-50	2	-102	37*	-1	-5	72*	-26
CCOc1cc(/C=C/C(=O)c2ccc(O)cc2)ccc1OCC(=O)N(C)C	-23	18	-4	5	-3	28	nt	nt
Cc1ncc(CN2CCC(N3CCC(C(=O)N4CCCC4)CC3)CC2)s1	-5	34	-4	6	-4	18	nt	nt
COc1ccc2c(c1)c(=O)cc(-c1ccccc1)n2C	-5	-8	0	14	2	-3	nt	nt
COc1ccc(NC(=S)NNc2ccc(S(=O)(=O)Nc3ccccc3C(=O)O)cc2[N+](=O)[O-])cc1	13	-2	-9	40*	20*	-5	83*	27
